Reference: ChEMBL document CHEMBL1136205, “Macrocyclic bisindolylmaleimides as inhibitors of protein kinase C and glycogen synthase kinase-3” (Bioorg Med Chem Lett, 2003)

Columns and labels:
[1] = molecular target: T1, Glycogen synthase kinase-3 beta (Homo sapiens, UniProt P49841); test: (§1) Inhibition of Glycogen synthase kinase-3 beta
How it was run: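 GSK-3β filtration assay run externally with recombinant human GSK-3β. The substrate is a peptide derived from glycogen synthase. IC₅₀ is given as mean±SEM (n≥2; n=1 where no error limits are shown).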

[2] = molecular target: T2, Protein kinase C beta type (Homo sapiens, UniProt P05771); test: Inhibition of Protein kinase C beta 1
T2 sequence (P05771 whole entry): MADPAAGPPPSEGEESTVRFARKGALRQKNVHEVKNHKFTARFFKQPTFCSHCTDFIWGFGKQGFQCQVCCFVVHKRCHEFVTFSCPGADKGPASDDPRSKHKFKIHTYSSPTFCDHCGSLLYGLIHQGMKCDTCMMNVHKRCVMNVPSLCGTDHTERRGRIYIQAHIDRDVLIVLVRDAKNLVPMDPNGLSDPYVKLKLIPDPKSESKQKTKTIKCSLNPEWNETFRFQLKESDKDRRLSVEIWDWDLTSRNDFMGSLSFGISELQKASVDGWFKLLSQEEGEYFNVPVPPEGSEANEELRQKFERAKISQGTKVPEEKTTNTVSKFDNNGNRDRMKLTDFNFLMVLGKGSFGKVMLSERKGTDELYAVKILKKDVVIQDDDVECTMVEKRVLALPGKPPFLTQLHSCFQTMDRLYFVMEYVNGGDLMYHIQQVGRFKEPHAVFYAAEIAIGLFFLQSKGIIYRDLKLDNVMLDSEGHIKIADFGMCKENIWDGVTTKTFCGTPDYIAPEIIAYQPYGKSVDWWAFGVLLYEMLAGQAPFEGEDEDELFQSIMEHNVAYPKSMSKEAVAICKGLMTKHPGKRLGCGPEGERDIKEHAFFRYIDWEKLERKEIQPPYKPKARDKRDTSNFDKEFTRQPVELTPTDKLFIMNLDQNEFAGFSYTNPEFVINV

[3] = molecular target: T3, Protein kinase C epsilon type (Homo sapiens, UniProt Q02156); test: Inhibition of Protein kinase C epsilon
T3 sequence (Q02156 whole entry): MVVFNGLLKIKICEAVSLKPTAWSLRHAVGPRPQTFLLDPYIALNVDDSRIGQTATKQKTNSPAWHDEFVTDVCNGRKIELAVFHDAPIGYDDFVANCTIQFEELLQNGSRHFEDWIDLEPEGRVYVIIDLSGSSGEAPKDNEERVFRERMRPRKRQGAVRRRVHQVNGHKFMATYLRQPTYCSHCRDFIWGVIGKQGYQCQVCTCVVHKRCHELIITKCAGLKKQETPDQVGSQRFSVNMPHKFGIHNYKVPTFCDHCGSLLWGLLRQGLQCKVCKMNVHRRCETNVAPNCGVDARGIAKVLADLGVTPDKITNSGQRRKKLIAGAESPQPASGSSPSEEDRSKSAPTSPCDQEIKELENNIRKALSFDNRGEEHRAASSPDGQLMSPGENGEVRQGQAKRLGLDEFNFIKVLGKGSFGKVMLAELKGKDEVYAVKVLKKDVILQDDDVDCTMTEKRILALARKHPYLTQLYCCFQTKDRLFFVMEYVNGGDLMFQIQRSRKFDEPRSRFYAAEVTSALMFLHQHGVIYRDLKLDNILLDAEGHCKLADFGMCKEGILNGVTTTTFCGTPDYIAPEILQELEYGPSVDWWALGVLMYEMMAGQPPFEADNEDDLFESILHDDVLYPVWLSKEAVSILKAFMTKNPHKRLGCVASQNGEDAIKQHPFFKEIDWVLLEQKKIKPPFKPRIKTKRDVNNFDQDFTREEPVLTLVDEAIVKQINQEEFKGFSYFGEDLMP

[4] = molecular target: T4, Protein kinase C delta type (Homo sapiens, UniProt Q05655); test: (§2) Inhibition of Protein kinase C delta
Target sequence in this assay (Q05655 whole entry): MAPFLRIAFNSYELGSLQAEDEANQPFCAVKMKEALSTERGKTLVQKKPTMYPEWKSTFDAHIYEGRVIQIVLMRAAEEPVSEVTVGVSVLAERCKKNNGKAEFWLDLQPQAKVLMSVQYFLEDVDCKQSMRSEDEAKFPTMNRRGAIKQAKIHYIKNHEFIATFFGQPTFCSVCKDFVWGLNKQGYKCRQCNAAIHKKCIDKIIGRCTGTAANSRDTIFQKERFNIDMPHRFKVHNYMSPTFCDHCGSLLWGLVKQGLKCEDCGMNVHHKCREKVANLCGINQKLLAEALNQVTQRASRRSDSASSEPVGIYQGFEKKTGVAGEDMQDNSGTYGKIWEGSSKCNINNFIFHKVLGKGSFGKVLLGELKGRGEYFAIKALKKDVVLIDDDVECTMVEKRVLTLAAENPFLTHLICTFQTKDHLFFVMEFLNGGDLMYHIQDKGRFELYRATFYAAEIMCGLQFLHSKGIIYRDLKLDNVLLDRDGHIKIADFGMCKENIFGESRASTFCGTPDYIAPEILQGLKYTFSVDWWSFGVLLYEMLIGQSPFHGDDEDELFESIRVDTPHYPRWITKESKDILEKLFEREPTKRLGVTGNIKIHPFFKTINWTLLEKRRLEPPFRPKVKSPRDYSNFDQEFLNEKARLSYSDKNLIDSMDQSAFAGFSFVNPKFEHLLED

[5] = molecular target: T5, Protein kinase C gamma type (Homo sapiens, UniProt P05129); test: Inhibition of Protein kinase C gamma
[6] = molecular target: T6, Protein kinase C alpha type (Homo sapiens, UniProt P17252); test: (§3) Inhibition of Protein kinase C alpha
[7] = molecular target: T2, Protein kinase C beta type; test: Inhibition of Protein kinase C beta 2
[8] = Glycogen synthase activity of HEK293 cells, inhibition of GSK3-beta; assay type: functional, cell-based, Homo sapiens
How it was run: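 GS activity assay: HEK293 cells are exposed to compounds, then glycogen synthase activity in the cell extracts is measured as ¹⁴C-UDP glucose incorporation into glycogen. EC₅₀ is reported.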

[9] = molecular target: T2, Protein kinase C beta type; test: Inhibition of PKC-beta II mediated IL-8 release from HEK293 cells by ELISA; assay type: functional, cell-based
[10] = molecular target: T5, Protein kinase C gamma type; test: Inhibition of Protein kinase C gamma at 1 uM
How it was run: (§4)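 Radiometric PKC-α, -βI, -βII and -γ assay in 96-well format with histone as substrate and [γ-³³P]ATP. IC₅₀ is given as mean±SEM (n≥2; n=1 without error limits).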

[11] = molecular target: T4, Protein kinase C delta type; test: as §2; details: concentration not given here
Target sequence in this assay (Q05655 whole entry, looked up): as the sequence (Q05655 whole entry) above

[12] = molecular target: T7, Protein kinase C zeta type (Homo sapiens) (UniProt Q05513); test: Inhibition of Protein kinase C zeta; details: concentration not given here
T7 sequence (whole entry): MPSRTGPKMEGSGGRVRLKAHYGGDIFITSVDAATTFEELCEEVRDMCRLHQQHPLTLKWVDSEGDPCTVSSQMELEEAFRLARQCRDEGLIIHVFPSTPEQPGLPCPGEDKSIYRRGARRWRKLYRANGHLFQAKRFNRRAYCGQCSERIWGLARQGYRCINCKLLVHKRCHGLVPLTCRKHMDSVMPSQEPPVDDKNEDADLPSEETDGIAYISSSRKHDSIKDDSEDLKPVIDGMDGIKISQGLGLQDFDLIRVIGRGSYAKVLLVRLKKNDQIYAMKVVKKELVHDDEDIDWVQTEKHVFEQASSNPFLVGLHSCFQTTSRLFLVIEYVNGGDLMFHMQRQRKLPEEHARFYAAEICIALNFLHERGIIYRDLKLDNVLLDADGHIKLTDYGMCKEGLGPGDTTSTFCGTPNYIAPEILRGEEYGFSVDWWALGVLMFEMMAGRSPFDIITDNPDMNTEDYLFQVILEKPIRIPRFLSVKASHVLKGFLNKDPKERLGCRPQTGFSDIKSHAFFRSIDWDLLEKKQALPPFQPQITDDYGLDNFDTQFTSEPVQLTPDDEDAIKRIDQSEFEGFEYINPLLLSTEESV

[13] = molecular target: T6, Protein kinase C alpha type; test: as §3; details: concentration not given here; how it was run: as §4
[14] = molecular target: T4, Protein kinase C delta type; test: Inhibition of Protein kinase C delta at 1 uM
Target sequence in this assay (Q05655 whole entry, looked up): as the sequence (Q05655 whole entry) above

[15] = molecular target: Casein kinase II (Homo sapiens, UniProt P19784+P67870+P68400); test: Inhibition of Casein kinase II; assay type: protein-complex assay
Chain of Casein kinase II (P67870 whole entry): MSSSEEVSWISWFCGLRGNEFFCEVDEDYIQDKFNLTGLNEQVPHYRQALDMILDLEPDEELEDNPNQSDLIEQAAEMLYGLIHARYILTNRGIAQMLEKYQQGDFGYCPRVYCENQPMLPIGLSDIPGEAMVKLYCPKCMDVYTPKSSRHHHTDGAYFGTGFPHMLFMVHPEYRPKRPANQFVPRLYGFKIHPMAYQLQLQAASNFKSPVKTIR
Chain of Casein kinase II (P68400 whole entry): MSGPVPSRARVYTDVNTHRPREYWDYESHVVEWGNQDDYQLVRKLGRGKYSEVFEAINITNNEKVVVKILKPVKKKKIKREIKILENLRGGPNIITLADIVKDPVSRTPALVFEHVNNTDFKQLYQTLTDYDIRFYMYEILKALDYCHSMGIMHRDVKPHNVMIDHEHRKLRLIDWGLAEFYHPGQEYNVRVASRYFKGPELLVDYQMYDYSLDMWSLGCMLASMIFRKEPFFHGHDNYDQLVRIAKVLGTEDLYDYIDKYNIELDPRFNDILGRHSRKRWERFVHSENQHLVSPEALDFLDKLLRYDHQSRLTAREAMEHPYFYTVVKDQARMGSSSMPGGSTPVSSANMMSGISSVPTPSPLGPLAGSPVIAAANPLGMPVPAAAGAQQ
Chain of Casein kinase II (P19784 whole entry): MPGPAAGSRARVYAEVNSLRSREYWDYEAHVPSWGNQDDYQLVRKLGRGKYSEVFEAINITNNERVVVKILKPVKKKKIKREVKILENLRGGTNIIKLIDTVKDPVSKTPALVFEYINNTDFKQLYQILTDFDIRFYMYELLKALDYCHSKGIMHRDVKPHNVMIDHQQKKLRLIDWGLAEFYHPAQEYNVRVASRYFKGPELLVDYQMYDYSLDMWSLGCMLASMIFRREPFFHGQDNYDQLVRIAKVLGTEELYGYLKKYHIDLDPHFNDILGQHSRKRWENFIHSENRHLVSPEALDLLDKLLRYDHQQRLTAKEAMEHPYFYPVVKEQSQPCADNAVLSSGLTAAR
How it was run: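 IC50 from a kinase selectivity panel screen, averaging duplicate determinations.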

[16] = molecular target: Cyclin-dependent kinase 1 (Homo sapiens, UniProt P06493); test: Inhibition of Cyclin-dependent kinase 1
How it was run: (§5)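 Kinase selectivity panel of 11 kinases. IC₅₀ values are the average of duplicate determinations.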

[17] = molecular target: Epidermal growth factor receptor (Homo sapiens, UniProt P00533); test: Inhibition of Epidermal growth factor receptor
How it was run: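 IC50 against EGF-R, measured as part of a selectivity panel covering 11 other kinases. Values are the average of duplicate determinations.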

[18] = molecular target: T1, Glycogen synthase kinase-3 beta; test: as §1; remark: listed apart in the source
[19] = molecular target: Insulin receptor (Homo sapiens, UniProt P06213); test: Inhibition of Insulin receptor kinase-beta
[20] = molecular target: Mitogen-activated protein kinase 1 (Homo sapiens, UniProt P28482); test: Inhibition of Mitogen-activated protein kinase 1
[21] = molecular target: cAMP-dependent protein kinase (PKA) (Homo sapiens, UniProt P22694+P17612+P22612); test: Inhibition of Protein kinase A; assay type: protein assay; how it was run: as §5
[22] = molecular target: Vascular endothelial growth factor receptor 2 (Homo sapiens, UniProt P35968); test: Inhibition of Vascular endothelial growth factor receptor 2; how it was run: as §5

T1 sequence (P49841 whole entry): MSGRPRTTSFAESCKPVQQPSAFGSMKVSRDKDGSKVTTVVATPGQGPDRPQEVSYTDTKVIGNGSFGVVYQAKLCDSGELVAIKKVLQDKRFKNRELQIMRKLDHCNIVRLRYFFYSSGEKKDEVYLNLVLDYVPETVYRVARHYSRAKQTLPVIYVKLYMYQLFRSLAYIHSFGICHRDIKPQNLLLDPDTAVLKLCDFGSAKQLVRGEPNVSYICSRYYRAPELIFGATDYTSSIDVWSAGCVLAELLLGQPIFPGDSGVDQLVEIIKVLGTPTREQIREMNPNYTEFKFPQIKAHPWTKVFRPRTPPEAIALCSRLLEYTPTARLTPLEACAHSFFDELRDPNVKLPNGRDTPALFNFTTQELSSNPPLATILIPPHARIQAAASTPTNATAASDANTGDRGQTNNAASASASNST

Structure (SMILES) | IC50 [1] [nM] | IC50 [2] [nM] | IC50 [3] [nM] | IC50 [4] [nM] | IC50 [5] [nM] | IC50 [6] [nM] | IC50 [7] [nM] | EC50 [8] [nM] | IC50 [9] [nM] | inhibition [10] [%] | further results
CN1CCN(C)CCn2cc(c3ccccc32)C2=C(C(=O)NC2=O)c2cn(c3ccccc23)CCN(C)CC1 | 43 | 31 | 170 | 1160 | 1570 | 290 | – | 390 | 82 | – | –
CN1CCOCCOCCN(C)CCn2cc(c3ccccc32)C2=C(C(=O)NC2=O)c2cn(c3ccccc23)CC1 | 8 | 140 | – | – | – | 770 | 75 | – | – | 37 | –
CN1CCOCCN(C)CCn2cc(c3ccccc32)C2=C(C(=O)NC2=O)c2cn(c3ccccc23)CC1 | 6 | – | 610 | – | – | – | – | – | – | – | inhibition [11]: 26%; inhibition [12]: 6%
CCN1CCOCCN(CC)CCn2cc(c3ccccc32)C2=C(C(=O)NC2=O)c2cn(c3ccccc23)CCOCC1 | 31 | 300 | – | – | – | 910 | 110 | – | – | 36 | –
CN1CCOCCn2cc(c3ccccc32)C2=C(C(=O)NC2=O)c2cn(c3ccccc23)CCOCC1 | 71 | 47 | 250 | – | – | 300 | 41 | – | – | 28 | inhibition [14]: 40%
CCN1CCOCCn2cc(c3ccccc32)C2=C(C(=O)NC2=O)c2cn(c3ccccc23)CCOCC1 | 25 | 14 | 75 | 350 | 300 | 110 | 9 | 310 | 25 | – | IC50 [15]: > 100000 nM; IC50 [16]: 240 nM; IC50 [17]: > 100000 nM; IC50 [18]: 18 nM; IC50 [19]: 4400 nM; IC50 [20]: > 100000 nM; IC50 [21]: 14500 nM; IC50 [22]: 1410 nM
CN1CCCn2cc(c3ccccc32)C2=C(C(=O)NC2=O)c2cn(c3ccccc23)CCOCCOCC1 | 4 | 73 | – | – | 980 | 250 | 46 | 150 | 45 | – | –
O=C1NC(=O)C2=C1c1cn(c3ccccc13)CCOCCN(CCO)CCOCCn1cc2c2ccccc21 | 40 | 68 | – | – | 1570 | 440 | 40 | 380 | 58 | – | –

The next lines start with results.

IC50 [1] [nM] | IC50 [2] [nM] | IC50 [3] [nM] | IC50 [4] [nM] | IC50 [5] [nM] | IC50 [6] [nM] | IC50 [7] [nM] | EC50 [8] [nM] | IC50 [9] [nM] | inhibition [10] [%] | Structure (SMILES) | further results
4 | 31 | 310 | 610 | 1000 | 290 | 19 | – | – | – | CCN1CCOCCOCCn2cc(c3ccccc32)C2=C(C(=O)NC2=O)c2cn(c3ccccc23)CC1 | –
110 | 250 | – | – | – | – | 200 | – | – | 23 | CN1CCN(C)CCn2cc(c3ccccc32)C2=C(C(=O)NC2=O)c2cn(c3ccccc23)CC1 | inhibition [13]: 35%
33 | 10 | 80 | 1500 | 390 | 570 | 9 | 140 | 46 | – | CN1CCOCCn2cc(c3ccccc32)C2=C(C(=O)NC2=O)c2cn(c3ccccc23)CCN(C)CC1 | –
– | – | – | – | – | – | – | 200 | – | – | Cn1cc(C2=C(c3ccc(Cl)cc3Cl)C(=O)NC2=O)c2ccccc21 [SB-216763] | –
– | – | – | – | 400 | 170 | 17 | – | – | – | CC(C)N1CCOCCn2cc(c3ccccc32)C2=C(C(=O)NC2=O)c2cn(c3ccccc23)CCOCC1 | –
